Measurements reported in ChEMBL document CHEMBL4270554, “Discovery of the cancer cell selective dual acting anti-cancer agent (Z)-2-(1H-indol-3-yl)-3-(isoquinolin-5-yl)acrylonitrile (A131)” (Eur J Med Chem, 2018).

Experiments:
[1] = Antiproliferative activity against human SGCC-GC38 cells after 72 hrs by MTT assay; format: functional
Procedure, shortened: (§1)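 Cells cultured at 37 °C, 5% CO₂ in medium with 10% FBS and penicillin/streptomycin, used within 12-20 passages. Seeded at 2.5×10^3 cells/well for 24 h, then compound added from DMSO stocks at 200-fold final concentration (final DMSO 0.5% v/v). After 72 h, 0.5 mg/mL MTT for 3 h, formazan dissolved in DMSO, A570 read. IC50 from sigmoidal fit; three independent determinations.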

HeLa [2] = experiment: Induction of autophagy in human HeLa cells assessed as increase in LC3-2 to LC3-1 ratio at 1.25 uM after 6 hrs by immunoblot analysis relative to control; format: functional
Procedure, shortened: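 HeLa cells exposed 6 h to test agent (0.625–10 μM series) or chloroquine (1.25–100 μM series) vs DMSO; lysed in 1% Triton buffer (25 mM Tris pH 8.0, 150 mM NaCl, DTT, protease/phosphatase inhibitors), 14% SDS-PAGE, immunoblot with anti-LC3, anti-pH3(Ser10), β-actin loading. LC3-II/LC3-I band intensity ratio expressed relative to DMSO control.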

[3] = Antiproliferative activity against human SNU620 cells after 72 hrs by MTT assay; format: functional; details: SNU620, 72 h; procedure, shortened: as §1
HT-29 = experiment: Antiproliferative activity against human HT-29 cells after 72 hrs by MTT assay; format: functional; details: HT-29, 72 h; procedure, shortened: as §1
[4] = Half life in pooled female rat liver microsomes at 3 uM preincubated for 5 mins followed by NADPH addition measured after 45 mins by LC-MS/MS method; format: ADME, microsome
Procedure, shortened: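 Pooled female or male rat liver microsomes (0.3 mg protein/mL) with 3 μM substrate in 0.1 M phosphate buffer pH 7.4, pre-incubated 5 min at 37 °C, started with 1 mM NADPH. Samples at 0-45 min quenched in cold acetonitrile with internal standard, analysed by LC-MS/MS. Triplicates; midazolam positive control, no-NADPH negative control.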

[5] = Antiproliferative activity against human IMR90 cells after 72 hrs by MTT assay; format: cell-based; details: IMR-90 cells; procedure, shortened: as §1
[6] = Antiproliferative activity against human hTERT-RPE1 cells after 72 hrs by MTT assay; format: cell-based, TERT-RPE1; procedure, shortened: as §1
MKN-45 = experiment: Antiproliferative activity against human MKN45 cells after 72 hrs by MTT assay; format: functional; details: MKN-45, 72 h; procedure, shortened: as §1
HeLa [7] = experiment: Induction of autophagy in human HeLa cells assessed as increase in LC3-2 to LC3-1 ratio at 0.625 uM after 6 hrs by immunoblot analysis relative to control; format: functional
Procedure, shortened: (§2)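 HeLa cells were exposed for 6 h to the compound at 0.625, 1.25, 2.5, 5 or 10 µM, or to DMSO. Cells were lysed in 1% Triton buffer (pH 8.0) with protease and phosphatase inhibitors. Lysates were resolved by 14% SDS-PAGE and immunoblotted for LC3, with β-actin probed. The LC3-II/LC3-I band-intensity ratio was expressed relative to the DMSO control.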

Salmonella typhimurium [8] = experiment: Genotoxicity in Salmonella typhimurium TA98 after 48 hrs in presence of S9 fraction by Ames test; format: toxicity, organism-based; details: salmonella enterica subsp. enterica serovar typhimurium, s9, 48 h
[9] = Antiproliferative activity against human NCC59 cells after 72 hrs by MTT assay; format: functional; procedure, shortened: as §1
[10] = Intrinsic clearance in pooled female rat liver microsomes assessed per mg protein at 3 uM preincubated for 5 mins followed by NADPH addition measured after 45 mins by LC-MS/MS method; format: ADME, microsome; details: read-out: CLH
Procedure, shortened: (§3)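 Pooled female or male rat liver microsomes (0.3 mg protein/mL) with substrate at final 3 μM in 0.1 M phosphate pH 7.4. Pre-incubated 5 min at 37 °C, then started with NADPH (final 1 mM). Sampled at 0–45 min in triplicate, quenched with cold acetonitrile plus internal standard. Parent measured by LC-MS/MS. Midazolam as positive control; no-NADPH negative control.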

[11] = Antiproliferative activity against human SNU216 cells after 72 hrs by MTT assay; format: functional; details: SNU-216, 72 h; procedure, shortened: as §1
[12] = Intrinsic clearance in pooled male rat liver microsomes assessed per mg protein at 3 uM preincubated for 5 mins followed by NADPH addition measured after 45 mins by LC-MS/MS method; format: ADME, microsome; details: read-out: CLH; procedure, shortened: as §3
AZ-521 cell line = experiment: Antiproliferative activity against human AZ-521 cells after 72 hrs by MTT assay; format: functional; details: AZ-521, 72 h; procedure, shortened: as §1
SNU-16 = experiment: Antiproliferative activity against human SNU16 cells after 72 hrs by MTT assay; format: functional; details: SNU-16, 72 h; procedure, shortened: as §1
HeLa [13] = experiment: Induction of autophagy in human HeLa cells assessed as increase in LC3-2 to LC3-1 ratio at 5 uM after 6 hrs by immunoblot analysis relative to control; format: functional; procedure, shortened: as §2
[14] = Antiproliferative activity against human WI38 cells after 72 hrs by MTT assay; format: cell-based; details: WI-38 cells; procedure, shortened: as §1
BJ [15] = experiment: Antiproliferative activity against human BJ cells assessed as reduction in cell viability at 5 uM incubated for 4 days followed by compound washout measured after 11 days by cell counting method; format: cell-based; details: 96 h
Procedure, shortened: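 Normal BJ fibroblasts synchronized in G1 by 2-day serum starvation (0.1% FBS), released into 10% FBS medium and exposed to 5 μM for 2, 4 or 11 days. After 2 or 4 days drug removed and growth continued in fresh medium up to 11 days. Total cell numbers by automated counter; mean ± S.D., n>6.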

BJ [16] = experiment: Induction of apoptosis in human BJ cells assessed as activation of caspase-3/7 up to 5 uM after 48 hrs by caspase-Glo 3/7 luminescent assay; format: cell-based
Procedure, shortened: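 Normal and transformed BJ cells treated 48 h across a concentration series. Caspase-3/7 activity by Caspase-Glo 3/7 luminescence, normalized to viable cell number from MTT. Mean ± S.D., n=3; two-tailed unpaired t tests.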

U2OS = experiment: Antiproliferative activity against human U2OS cells after 72 hrs by MTT assay; format: functional; procedure, shortened: as §1
hTERT-BJ = experiment: Inhibition of mitotic progression in human hTERT-BJ cells transformed with hTert, small t, shRNAs against p53 and pRb and H-RasV12-ER assessed as increase in phosphorylated histone H3 (Ser10) level at 5 uM after 24 hrs by immunoblot analysis relative to control; format: functional
Procedure, shortened: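 Fully transformed BJ fibroblasts (hTert, small t, shRNAs to p53 and pRb, H-RasV12-ER) treated 24 h at 5 μM. Immunoblot protocol as for HeLa. pH3 (Ser10) band intensity expressed as fold of DMSO control; under 2-fold counted as insignificant.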

HCT-116 = experiment: Antiproliferative activity against human HCT116 cells after 72 hrs by MTT assay; format: functional; details: HCT-116, 72 h; procedure, shortened: as §1
Salmonella typhimurium [17] = experiment: Genotoxicity in Salmonella typhimurium TA100 after 48 hrs in presence of S9 mix by Ames test; format: toxicity, organism-based; details: salmonella enterica subsp. enterica serovar typhimurium
MDA-MB-231 = experiment: Antiproliferative activity against human MDA-MB-231 cells after 72 hrs by MTT assay; format: functional; details: MDA-MB-231, 72 h; procedure, shortened: as §1
SCH = experiment: Antiproliferative activity against human SCH cells after 72 hrs by MTT assay; format: functional; procedure, shortened: as §1
[18] = Antiproliferative activity against human NCC19 cells after 72 hrs by MTT assay; format: functional; procedure, shortened: as §1
Huh-7 = experiment: Antiproliferative activity against human HuH7 cells after 72 hrs by MTT assay; format: functional; details: Huh-7, 72 h; procedure, shortened: as §1

In the case of N#C/C(=C\c1cccc2cnccc12)c1c[nH]c2ccccc12, the GI50 [1] is reported as 1900 nM, the “fold change (FC)” value (HeLa [2]) is reported as 2.3 and the GI50 [3] is reported as 1000 nM. For the same compound, the GI50 (HT-29) was 900 nM, the half-life at 3 µM [4] was 40.2 min and the GI50 at 72 h [5] was 5800 nM. The GI50 at 72 h [6] was 5200 nM, the GI50 (MKN-45) was 1000 nM and the “fold change (FC)” value (HeLa [7]) was 1. The Activity (Salmonella typhimurium [8]) was “Non-Toxic”, the GI50 [9] was 900 nM and the microsomal CLint at 3 µM [10] was 59 µL/min/mg. The GI50 [11] was 1900 nM, the microsomal CLint at 3 µM [12] was 299 µL/min/mg and the GI50 (AZ-521 cell line) was 2400 nM. The GI50 (SNU-16) was 1000 nM, the “fold change (FC)” value (HeLa [13]) was 4.3 and the GI50 at 72 h [14] was 3400 nM. The Activity (BJ [15]) was “Non-Toxic”, the Activity (BJ [16]) was “Non-Toxic” and the GI50 (U2OS) was 1500 nM. The “fold change (FC)” value (hTERT-BJ) was 7.3, the GI50 (HCT-116) was 1800 nM and the Activity (Salmonella typhimurium [17]) was “Non-Toxic”. The GI50 (MDA-MB-231) was 1100 nM, the GI50 (SCH) was 1700 nM and the GI50 [18] was 4600 nM. The GI50 (Huh-7) was 1200 nM.
